Reference: ChEMBL document CHEMBL4118054, “Tamarixetin 3-O-β-d-Glucopyranoside from Azadirachta indica Leaves: Gastroprotective Role through Inhibition of Matrix Metalloproteinase-9 Activity in Mice” (J Nat Prod, 2017)
Activity calls are given as the source filed them. The rule behind the calls is not given here.

Experiments:
Mus musculus [1] = test: (§1) Antiulcerogenic activity in indomethacin-induced gastric ulceration Balb/c mouse model assessed as decrease in visible gastric hemorrhagic lesions in fundic stomach administered orally 30 mins prior to indomethacin challenge measured after 4 hrs; assay type: functional, organism-based
Mus musculus [2] = test: as §1, with “stomach by measuring ulcer index at 15 mg/kg, po” for “stomach”, “administered” for “administered orally”, “hrs (reference value: 35 +/- 7.5)” for “hrs”; assay type: functional
Mus musculus [3] = test: Antiulcerogenic activity in indomethacin-induced gastric ulceration Balb/c mouse model assessed as restoration of intact epithelial layer in stomach at 15 to 25 mg/kg, po administered 30 mins prior to indomethacin challenge measured after 4 hrs by H and E staining based microscopic method; assay type: functional, organism-based
Method in brief: (§2)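 Same indomethacin model (80 mg/kg b.w. oral, test agent 15 or 25 mg/kg b.w. oral 30 min prior, sacrifice at 4 h). Stomach pieces fixed in 4% paraformaldehyde, paraffin-embedded, ~5 μm sections H&E stained. Damage index scored blind as percentage of the gastric corpus circumference showing hemorrhage or epithelial disruption; submucosal infiltrating cells and epithelial continuity inspected microscopically.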

Mus musculus [4] = test: Antiulcerogenic activity in indomethacin-induced gastric ulceration Balb/c mouse model assessed as gastric damage index at 15 mg/kg, po administered 30 mins prior to indomethacin challenge measured after 4 hrs by H and E staining based microscopic method (reference value: 40 +/- 7); assay type: functional; method in brief: as §2
Mus musculus [5] = test: Antiulcerogenic activity in indomethacin-induced gastric ulceration Balb/c mouse model assessed as gastric damage index at 25 mg/kg, po administered 30 mins prior to indomethacin challenge measured after 4 hrs by H and E staining based microscopic method (reference value: 40 +/- 7); assay type: functional; method in brief: as §2
Mus musculus [6] = test: Antiulcerogenic activity in indomethacin-induced gastric ulceration Balb/c mouse model assessed as infilteration of inflammatory cells at submucosal layer at 15 to 25 mg/kg, po administered 30 mins prior to indomethacin challenge measured after 4 hrs by H and E staining based microscopic method; assay type: functional, organism-based; method in brief: as §2
Mus musculus [7] = test: In vivo inhibition of MMP9 in indomethacin-induced gastric ulceration Balb/c mouse model assessed as reduction in indomethacin-induced ProMMP9 activity in gastric tissue administered orally 30 mins prior to indomethacin challenge measured after 4 hrs by gelatin zymographic method; assay type: functional, organism-based
Method in brief: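 Gastric tissue from the indomethacin model (test agent orally 15 or 25 mg/kg b.w., 30 min before indomethacin, 4 h) minced at 4 °C in PBS with protease inhibitors, spun 12000g 15 min. PBS extract (70 μg protein/lane, Lowry) run on 8% SDS-PAGE with 1 mg/mL gelatin, nonreducing. Gels washed in 2.5% Triton X-100, incubated 18 h at 37 °C in 40 mM Tris-HCl pH 7.4, 0.2 M NaCl, 10 mM CaCl2, Coomassie stained, densitometry.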

Mus musculus [8] = test: Toxicity in indomethacin-induced gastric ulceration Balb/c mouse model assessed as alteration in gastric tissue at 15 to 25 mg/kg, po administered 30 mins prior to indomethacin challenge measured after 4 hrs; assay type: organism-based; conditions: in vivo
[9] = target: T1, Matrix metalloproteinase-9 (Homo sapiens, UniProt P14780); test: Inhibition of recombinant human full length MMP9 preincubated for 1 hr followed by gelatin addition measured after 18 hrs by SDS-PAGE analysis
T1 sequence (P14780 whole entry): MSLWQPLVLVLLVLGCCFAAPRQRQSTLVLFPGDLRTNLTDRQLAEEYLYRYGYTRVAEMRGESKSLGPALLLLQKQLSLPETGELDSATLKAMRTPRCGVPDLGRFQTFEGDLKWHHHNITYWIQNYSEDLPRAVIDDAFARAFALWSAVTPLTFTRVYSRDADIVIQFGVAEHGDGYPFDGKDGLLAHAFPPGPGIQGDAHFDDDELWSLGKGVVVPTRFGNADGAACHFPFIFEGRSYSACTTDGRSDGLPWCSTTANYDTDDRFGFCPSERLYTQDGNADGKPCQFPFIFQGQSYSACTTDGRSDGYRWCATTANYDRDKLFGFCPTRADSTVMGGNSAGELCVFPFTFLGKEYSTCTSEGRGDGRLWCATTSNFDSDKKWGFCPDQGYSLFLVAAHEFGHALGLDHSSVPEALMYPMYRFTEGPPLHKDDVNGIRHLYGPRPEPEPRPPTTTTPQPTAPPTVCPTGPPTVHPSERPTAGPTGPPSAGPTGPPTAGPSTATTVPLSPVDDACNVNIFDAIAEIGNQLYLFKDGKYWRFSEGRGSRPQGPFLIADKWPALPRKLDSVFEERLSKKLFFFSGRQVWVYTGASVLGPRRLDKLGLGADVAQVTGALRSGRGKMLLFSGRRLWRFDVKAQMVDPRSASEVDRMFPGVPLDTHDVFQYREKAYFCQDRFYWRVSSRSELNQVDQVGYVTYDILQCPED
Method in brief: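 Full-length recombinant human MMP-9 (~5 μg) incubated 1 h at room temperature with 0−500 μM test agent, then run on nonreducing 8% SDS-PAGE with 1 mg/mL gelatin. Gels washed in 2.5% Triton X-100, incubated 18 h at 37 °C in 40 mM Tris-HCl pH 7.4, 200 mM NaCl, 10 mM CaCl2, Coomassie stained; lysis bands quantified by densitometry against untreated enzyme. IC50 taken from activity change versus concentration, saturation set as 100%.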

[10] = target: T1, Matrix metalloproteinase-9; test: Binding affinity to human full length MMP9 assessed as decrease in cotton effects of compound up to 500 uM by CD spectral analysis
[11] = target: T1, Matrix metalloproteinase-9; test: Binding affinity to human full length MMP9 by CD spectral analysis
Method in brief: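 Near-UV/visible CD spectra (240−700 nm), 1.0 mm quartz cell, under nitrogen at room temperature in aqueous buffer. Ligand held at 100 μM (from 10 mM methanol stock) while MMP-9 varied 0−333 nM. Kd at half-saturation derived from a double-reciprocal plot of Δθ against MMP-9 concentration.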

Mus musculus [12] = test: as §1, with “stomach by measuring ulcer index at 25 mg/kg, po” for “stomach”, “administered” for “administered orally”, “hrs (reference value: 35 +/- 7.5)” for “hrs”; assay type: functional
[13] = target: T1, Matrix metalloproteinase-9; test: Residual activity of recombinant human full length MMP9 at 60 uM preincubated for 1 hr followed by gelatin addition measured after 18 hrs by SDS-PAGE analysis relative to control
[14] = target: T1, Matrix metalloproteinase-9; test: Residual activity of recombinant human full length MMP9 at 125 uM preincubated for 1 hr followed by gelatin addition measured after 18 hrs by SDS-PAGE analysis relative to control
[15] = target: T1, Matrix metalloproteinase-9; test: Residual activity of recombinant human full length MMP9 at 250 uM preincubated for 1 hr followed by gelatin addition measured after 18 hrs by SDS-PAGE analysis relative to control

IC50 [9]: 50 µM | inhibition [9]: Dose-dependent effect | Activity [10]: Active | Kd [11]: 100 nM | residual activity [13]: 60% | residual activity [14]: 45% | residual activity [15]: 40%
SMILES: COc1ccc(-c2oc3cc(O)cc(O)c3c(=O)c2O[C@@H]2O[C@H](CO)[C@@H](O)[C@H](O)[C@H]2O)cc1O
Activity (Mus musculus [1]): Dose-dependent effect | UI (Mus musculus [2]): 8 | Activity (Mus musculus [3]): Active | Activity_index (Mus musculus [4]): 10 | Activity_index (Mus musculus [5]): 5 | Activity (Mus musculus [6]): Active | inhibition (Mus musculus [7]): Dose-dependent effect | Activity (Mus musculus [8]): Non-Toxic | UI (Mus musculus [12]): 5
